Calls of active or inactive are those of the source. The rule behind the calls is not given here.
Key:
[1] = molecular target: T1, Fatty acid-binding protein, liver (Rattus norvegicus) (UniProt P02692); assay: Binding affinity to rat recombinant L-FABP low affinity site expressed in Escherichia coli BL21(DE3) assessed as occupancy at a drug-protein molar ratio of 3:1 by NMR chemical shift perturbation method
T1 sequence (whole entry): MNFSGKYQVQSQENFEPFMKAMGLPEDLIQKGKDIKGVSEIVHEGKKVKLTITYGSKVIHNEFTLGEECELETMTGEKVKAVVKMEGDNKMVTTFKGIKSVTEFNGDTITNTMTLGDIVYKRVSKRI

[2] = molecular target: T1, Fatty acid-binding protein, liver (Rattus norvegicus); assay: Binding affinity to rat recombinant L-FABP high affinity site expressed in Escherichia coli BL21(DE3) assessed as occupancy at a drug-protein molar ratio of 3:1 by NMR chemical shift perturbation method
[3] = molecular target: T2, Fatty acid-binding protein, liver (Rattus norvegicus, UniProt P02692); assay: Binding affinity to rat recombinant L-FABP high affinity site expressed in Escherichia coli BL21(DE3) at 20 deg C by fluorimetric assay
T2 sequence (P02692 whole entry): T1 sequence (whole entry)
Method in brief: (§1)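 Steady-state ANS displacement: the fluorescent cavity probe 1-anilino-8-naphthalene sulfonic acid is bound to recombinant rat L-FABP (15N/13C-labelled, purified from E. coli). Fibrates in DMSO are titrated directly into the protein. The fall in ANS fluorescence is plotted against free ligand. A two-site competition nonlinear fit gives EC50, converted to Ki for each site.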

[4] = molecular target: T2, Fatty acid-binding protein, liver; assay: Binding affinity to rat recombinant L-FABP high affinity site expressed in Escherichia coli BL21(DE3) at 37 deg C by fluorimetric assay; method in brief: as §1
[5] = molecular target: T2, Fatty acid-binding protein, liver; assay: Binding affinity to rat recombinant L-FABP high affinity site expressed in Escherichia coli BL21(DE3) at 42 deg C by fluorimetric assay; method in brief: as §1
[6] = molecular target: T2, Fatty acid-binding protein, liver; assay: Binding affinity to rat recombinant L-FABP high affinity site expressed in Escherichia coli BL21(DE3) at 10 deg C by fluorimetric assay; method in brief: as §1
[7] = molecular target: T2, Fatty acid-binding protein, liver; assay: Binding affinity to rat recombinant L-FABP high affinity site expressed in Escherichia coli BL21(DE3) at 30 deg C by fluorimetric assay; method in brief: as §1
[8] = molecular target: T2, Fatty acid-binding protein, liver; assay: Binding affinity to rat recombinant L-FABP high affinity site expressed in Escherichia coli BL21(DE3) at 25 deg C by fluorimetric assay; method in brief: as §1
[9] = molecular target: T2, Fatty acid-binding protein, liver; assay: Binding affinity to rat recombinant L-FABP high affinity site expressed in Escherichia coli BL21(DE3) at 15 deg C by fluorimetric assay; method in brief: as §1
[10] = molecular target: T2, Fatty acid-binding protein, liver; assay: Binding affinity to rat recombinant L-FABP high affinity site expressed in Escherichia coli BL21(DE3) at 5 deg C by fluorimetric assay; method in brief: as §1
[11] = molecular target: T2, Fatty acid-binding protein, liver; assay: Binding affinity to rat recombinant L-FABP low affinity site expressed in Escherichia coli BL21(DE3) at 42 deg C by fluorimetric assay; method in brief: as §1
[12] = molecular target: T2, Fatty acid-binding protein, liver; assay: Binding affinity to rat recombinant L-FABP low affinity site expressed in Escherichia coli BL21(DE3) at 37 deg C by fluorimetric assay; method in brief: as §1
[13] = molecular target: T2, Fatty acid-binding protein, liver; assay: Binding affinity to rat recombinant L-FABP low affinity site expressed in Escherichia coli BL21(DE3) at 15 deg C by fluorimetric assay; method in brief: as §1
[14] = molecular target: T2, Fatty acid-binding protein, liver; assay: Binding affinity to rat recombinant L-FABP low affinity site expressed in Escherichia coli BL21(DE3) at 5 deg C by fluorimetric assay; method in brief: as §1
[15] = molecular target: T2, Fatty acid-binding protein, liver; assay: Binding affinity to rat recombinant L-FABP low affinity site expressed in Escherichia coli BL21(DE3) at 25 deg C by fluorimetric assay; method in brief: as §1
[16] = molecular target: T2, Fatty acid-binding protein, liver; assay: Binding affinity to rat recombinant L-FABP low affinity site expressed in Escherichia coli BL21(DE3) at 20 deg C by fluorimetric assay; method in brief: as §1
[17] = molecular target: T2, Fatty acid-binding protein, liver; assay: Binding affinity to rat recombinant L-FABP low affinity site expressed in Escherichia coli BL21(DE3) at 30 deg C by fluorimetric assay; method in brief: as §1
[18] = molecular target: T2, Fatty acid-binding protein, liver; assay: Binding affinity to rat recombinant L-FABP low affinity site expressed in Escherichia coli BL21(DE3) at 10 deg C by fluorimetric assay; method in brief: as §1

| Activity [1] | Activity [2] | Kd [3] | Kd [4] | Kd [5] | Kd [6] | Kd [7] | Kd [8] | Kd [9] | Kd [10] | Kd [11] | Kd [12] | Kd [13] | Kd [14] | Kd [15] | Kd [16] | Kd [17] | Kd [18] | SMILES |
| --- | --- | --- | --- | --- | --- | --- | --- | --- | --- | --- | --- | --- | --- | --- | --- | --- | --- | --- |
| 93% | inactive | – | – | – | – | – | – | – | – | – | – | – | – | – | – | – | – | CC(C)(Oc1ccc(CCNC(=O)c2ccc(Cl)cc2)cc1)C(=O)O |
| 100% | 100% | 0.027 µM | 0.062 µM | – | 0.023 µM | 0.041 µM | 0.032 µM | 0.024 µM | 0.018 µM | 0.36 µM | 0.32 µM | 0.16 µM | 0.13 µM | 0.25 µM | 0.2 µM | 0.27 µM | 0.15 µM | CC(C)OC(=O)C(C)(C)Oc1ccc(C(=O)c2ccc(Cl)cc2)cc1 [FENOFIBRATE] |
| 96% | 100% | 0.22 µM | 0.42 µM | – | 0.1 µM | 0.36 µM | 0.34 µM | 0.16 µM | 0.094 µM | 29 µM | 28 µM | 20 µM | 18 µM | 24 µM | 23 µM | 27 µM | 19 µM | CC(C)(Oc1ccc(C(=O)c2ccc(Cl)cc2)cc1)C(=O)O [FENOFIBRIC ACID] |

The remaining lines, values behind:

| SMILES | Activity [1] | Activity [2] | Kd [3] | Kd [4] | Kd [5] | Kd [6] | Kd [7] | Kd [8] | Kd [9] | Kd [10] | Kd [11] | Kd [12] | Kd [13] | Kd [14] | Kd [15] | Kd [16] | Kd [17] | Kd [18] |
| --- | --- | --- | --- | --- | --- | --- | --- | --- | --- | --- | --- | --- | --- | --- | --- | --- | --- | --- |
| CC(C)(Oc1ccc(C2CC2(Cl)Cl)cc1)C(=O)O (stereo not given) | 85% | 100% | – | – | – | – | – | – | – | – | – | – | – | – | – | – | – | – |
| Cc1ccc(C)c(OCCCC(C)(C)C(=O)O)c1 | 79% | 100% | – | – | – | – | – | – | – | – | – | – | – | – | – | – | – | – |
| CCOC(=O)C(C)(C)Oc1ccc(Cl)cc1 [CLOFIBRATE] | inactive | 99% | 7.8 µM | 11 µM | 12 µM | 6.7 µM | 9.6 µM | 8.9 µM | 7.3 µM | 6 µM | – | – | – | – | – | – | – | – |

From ChEMBL document CHEMBL1152434, “Probing the fibrate binding specificity of rat liver fatty acid binding protein” (J Med Chem, 2009)
